Screening results: PubChem BioAssay, Sanford-Burnham Center for Chemical Genomics
The list is a sample of the results.
Apaf-1 act – activates human Apaf-1 apoptosome. Apaf-1 apoptosome caspase-3 activation, DEVD-Rh110 fluorescence; hits give low values. activity change, negative = activation, % at 20 µM. hit rate 0.31% among 330,000. AID 489031;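 active = activity change at or below -40% at 20 µM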
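Material: biochemical Apaf-1 apoptosome reconstitution; Medium: 20 mM HEPES buffer, pH 7.5, containing CHAPS and BSA; Reagent: dATP, cytochrome c, and (Z-DEVD)2-Rh110 caspase-3 substrate; Times: 30 min preincubation, 50 min reaction, room temperature; Signal: Rh110 fluorescence, excitation 480 nm, emission 540 nm; Measure: Caspase-3 activity via Apaf-1.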
Rh110 interf act – interferes with Rh110 fluorescence, flagging false Apaf-1 activators. fluorescence interference (activity change), % at 20 µM, hits read low. AID 504616. Rh110 fluorescence interference, quenched caspase reaction, Ex480/Em540. 980 tested, under 10 active. shares compounds with Apaf-1 act;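 active = mean activity change at or below -40% when tested at 20 µM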
Apaf-1 act conf2 – confirmation of human Apaf-1 activators; shares compounds with Apaf-1 act; reconstituted apoptosome caspase-3 activity, DEVD-Rh110 fluorescence; hits give low values; activity change, negative = activation, % at 20 µM; hit rate 5% among 980;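 active = mean activity change at or below -40%, meaning activation of 40% or more, at 20 µM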
Fluor interf act – shows fluorescence interference in the Apaf-1 activator assay format. shares compounds with Apaf-1 act. fluorescence interference counterscreen. EC50, µM. 55 tested, under 10 active. AID 588592; call rule not given here
The depositor's hits bear a star; / = not tested or not shown.

SMILES	Apaf-1 act	Rh110 interf act	Apaf-1 act conf2	others
CC(C)c1c(Cl)c(O)c(-c2ccccc2)c(=O)n1-c1ccc(F)cc1	-40*	-6	12
Cc1cc(Br)ccc1OCCCCN1CCC(C)CC1	-57*	-3	11
NS(=O)(=O)Cc1noc2ccccc12	-79*	-4	7
Cc1ccc(S(=O)(=O)Nc2ccccc2F)cc1C(=O)NCc1ccco1	-54*	11	11
O=C(COC(=O)c1ccc([N+](=O)[O-])s1)NNC(=O)c1ccccc1	41	/	/
CCC1Oc2ccccc2N(CC(=O)NC2CCCCC2C)C1=O (stereo unspecified)	-224*	7	15
CCN(CC)C(=O)CSC(=Nc1ccccc1F)NC#N	-52*	18	11
Fc1ccc(NC(=S)Nc2cccc3ccccc23)cc1	85	/	/
CC(C)C(=O)Nc1ccc2nn(-c3ccc(F)cc3)nc2c1	-95*	17	15
CCCCCn1c(N2CCC(Cc3ccccc3)CC2)nc2c1c(=O)[nH]c(=O)n2C	46	/	/
COc1ccc2cc(C(=O)Nc3ccc(Cl)cc3)sc(=O)c2c1OC	-46*	8	13
Cc1c(CCOC(=O)c2ccc(Cl)cc2Cl)sc[n+]1CC(=O)c1ccccc1	56	/	/
CCOC(=O)c1sc2nc3c(SCC(=O)O)cc(C(=O)c4ccccc4O)cn3c(=O)c2c1C	-189*	6	-24
Cc1ccc(C(=O)c2c(C)oc3c2C(=O)C(=O)c2ccccc2-3)cc1	88	/	/
Clc1ccc(-c2ccc(CNCC3CCCO3)o2)cc1 (stereo unspecified)	-131*	5	3
S=c1nc[nH]c2nc[nH]c12	2	/	/
COc1cccc(OCC(O)CN2CCN(c3ccccc3)CC2)c1 (stereo unspecified)	5	/	/
Fc1cccc(Cl)c1CNc1ccc(N2CCCC2)cc1	48	/	/
Cc1ccc(CN(C)C(=O)CSc2nnc3n2CCCCC3)c(C)c1	-42*	-8	6
CC(C)CCn1c(N)c(S(=O)(=O)c2cccs2)c2nc3ccccc3nc21	51	/	/
FC(F)(F)c1cc(CCN2CCNC[C@@H]2Cc2ccccc2)cc(C(F)(F)F)c1	57	/	/
Oc1ccc2ccccc2c1C=NC12CN3CCN(CN(C3)C1)C2	90	/	/
CC(=O)N1CCc2c(sc(NC(=O)c3cccc(N4C(=O)CCC4=O)c3)c2C(N)=O)C1	57	/	/
C=CCn1c(SCC(=O)Nc2sccc2C(N)=O)nc2sc(CC)cc2c1=O	42	/	/
O=C1C=C(O)c2cccc(O)c2C1=O	44	/	/
SMILES	Apaf-1 act	Rh110 interf act	Apaf-1 act conf2	others
COc1cc([N+](=O)[O-])ccc1NC(=O)CN1CCc2cc(OC)c(OC)cc2C1	44	/	/
C=CCNC(=O)CN(c1cccc(Br)c1)S(C)(=O)=O	-56*	2	7
C=CCn1c(NC(=O)c2ccc(Br)o2)c(S(=O)(=O)c2ccccc2)c2nc3ccccc3nc21	63	/	/
Cc1noc(C)c1COC(=O)C1COc2ccccc2O1 (stereo unspecified)	-73*	-6	12
Nc1nnc2c(n1)CCCC2	83	/	/
Nc1cc2nc3ccccc3oc-2cc1=O	48	/	/
COc1ccc(NC(=O)Nc2ccc(O)c3ccccc23)cc1	52	/	/
CN(C(=O)COC(=O)c1cc(S(=O)(=O)N2CCOCC2)c(Cl)cc1Cl)C1CCS(=O)(=O)C1 (stereo unspecified)	-156*	-3	7
CCOC(=O)c1c(NC(=O)c2ccno2)c2cc([N+](=O)[O-])ccc2n1C	-45*	9	5
Cc1cc2cc(CNS(=O)(=O)c3ccccc3)ccc2n1C	61	/	/
CCOc1cc(/C=C2\C(=O)N(CCC#N)N=C2C)ccc1OCC(N)=O	58	/	/
COc1ccccc1CCn1c(N)c(C#N)c2nc3ccccc3nc21	40	/	/
CCCCc1nc(C(N)=O)c2[nH]c(=O)n(-c3ccc(OCC)cc3)c2n1	-157*	0	9
Cc1ccc(-c2nn3c(-c4ccco4)nnc3c3ccccc23)cc1S(=O)(=O)NCC1CCCO1 (stereo unspecified)	66	/	/
C#CCOCCOCCOCCNc1nc(N2CCN(C(=O)CCCCCCCCCCNC(=O)[C@H](CCCCN)n3cc(CCO)nn3)CC2)nc(N2CCN(C(=O)CCCCCCCCCCNC(=O)[C@H](CCCCN)n3cc(CCO)nn3)CC2)n1	64	/	/
C#CCOCCOCCOCCNc1nc(N2CCN(C(=O)[C@H](CCCCN)n3cc([C@@H](N)CC(N)=O)nn3)CC2)nc(N2CCN(C(=O)[C@H](CCCCN)n3cc([C@@H](N)CC(N)=O)nn3)CC2)n1	55	/	/
CC(C(O)c1ccc(O)cc1)N1CCC(Cc2ccccc2)CC1 (stereo unspecified)	2	/	/
O=[N+]([O-])c1ccccc1-c1ccc(C(=S)N2CCCC2)o1	47	/	/
O=c1[nH]c(CN2CCc3ccccc3C2)nc2ccccc12	65	/	/
N#CCCn1cc(C(CC(=O)c2ccc(Br)cc2)C(=O)O)c2ccccc21 (stereo unspecified)	-67*	10	-48*	Fluor interf act=>100
CC(=O)NC1=C(NC2CCS(=O)(=O)C2)C(=O)c2ccccc2C1=O (stereo unspecified)	41	/	/
Cc1[nH][nH]c(=O)c1C(c1ccc(-c2cccc(Cl)c2)o1)c1c(C)[nH][nH]c1=O	87	/	/
Nc1ncc(Br)cc1N=Cc1ccccc1	62	/	/
O=C(CSc1cn[nH]n1)Nc1nc2ccccc2s1	-285*	-2	11
CC(C)(O)C#Cc1ccc(CN2CCC(n3nccc3NC(=O)C3CC3)CC2)cc1	-79*	2	8
SMILES	Apaf-1 act	Rh110 interf act	Apaf-1 act conf2	others
CN(c1ccccc1)S(=O)(=O)c1cccc(C(=O)NCc2ccccc2CN2CCCC2)c1	52	/	/
COc1cc(OC)c(C2CC(=O)N3CN(c4ccccc4C)CSC3=C2C#N)cc1OC (stereo unspecified)	66	/	/
COC(=O)c1ccc(NC(=O)c2ccc(NC(=O)c3ccco3)cc2)cc1	44	/	/
COC(=O)c1ccc(/C=C2/SC(=S)N(CCCC(=O)Nc3ccc(O)cc3)C2=O)cc1	-67*	-1	-27
CCN1/C(=C/C=C/C=C/c2sc3ccccc3[n+]2CC)Sc2ccccc21	80	/	/
Cc1ccccc1NC(=O)C1CC(Cl)=CCC1C(=O)O (stereo unspecified)	-111*	2	11
CC(C)c1ccc(NC(=S)Nc2cccc3ccccc23)cc1	84	/	/
CCn1nc(C(=O)Nc2ccccc2C)c(Cl)c1Cl	-137*	-2	8
CCOc1cccc2sc(N(CCCN(C)C)C(=O)c3ccc(S(=O)(=O)N(C)Cc4ccccc4)cc3)nc12	62	/	/
COc1ccc2[nH]c3c4c(ccc3c2c1)C(=O)C=CC4=O	45	/	/
